The values that follow come from PubChem BioAssay.

Activity calls are given as the source filed them.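 Rule for the calls, unless noted: active = GFP response above 150% of the DMSO level; inconclusive = fewer than 70 events counted for a yeast strain; inactive = the rest.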

A short description of assay [1]: RPL19A-GFP modulators, yeast TOR pathway, confirmation, cell-based, S. cerevisiae, flow cytometry, cherry picks, mother/daughter gates (AID 2270;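 active = GFP response below 50% of the DMSO control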). The note with it: S. cerevisiae RPL19A-GFP strain, 3 h, at 10 µM, stronger effect = lower value, 100 = same GFP as DMSO wells. (In general: Flow cytometry measures light scatter and fluorescence of single cells or particles in a stream.)

The nature of assay [2]: LAP4-GFP expression modulators in yeast, confirmation, cell-based, cherry picks, flow cytometry, mother/daughter gates (AID 2271;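 active = GFP response above 150% of the DMSO control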;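 note: ratio of sample to DMSO plate mean so 100% equals DMSO level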). Particulars: S. cerevisiae LAP4-GFP strain, 3 h, at 10 µM, stronger effect = higher value, 100 means same as DMSO control. Summed up: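 System: Alexa 633-stained baker's yeast GFP-fusion strain / Medium: synthetic complete (SC) yeast growth medium / Doses: compound at 10 µM, single point / Times: 3 h treatment at 30 °C with rotation / Detection: HT flow cytometry, GFP fluorescence channel / Benchmarks: DMSO-only negative wells, rapamycin 400 ng/mL positive wells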

A short description of assay [3]: modulators of MEP2-GFP levels in yeast, confirmation, S. cerevisiae, flow cytometry GFP, cherry picks (AID 2272;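 active = GFP response above 150% of the DMSO control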;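 note: ratio of well signal to plate DMSO mean so 100% equals DMSO level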). Particulars: S. cerevisiae MEP2-GFP strain, 3 h, at 10 µM, stronger effect = higher value.
Assay [4] is described as follows: AGP1-GFP expression modulators, hit retest, confirmation, cell-based, flow cytometry, S. cerevisiae, cherry picks (AID 2273).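 Note: median GFP channel fluorescence over the whole cell population gate.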 The note with it: S. cerevisiae AGP1-GFP strain, 3 h, at 10 µM.
The nature of assay [5]: modulators of CIT2-GFP expression in yeast, confirmation, S. cerevisiae, GFP fusion, cherry picks, mother/daughter gates (AID 2274). The note with it: S. cerevisiae CIT2-GFP strain, flow cytometry, 3 h, at 10 µM, stronger effect = higher value.
Setting [6] is: measured here: daughter cell gate.
Where [7] appears, read: measured here: mother cell gate.
Where [8] appears, read: measured here: daughter cell gate response.
Where [9] appears, read: measured here: mother cell gate response.

Consider `COc1ccc(/C=C/C(=O)NC(=S)NNC(=O)c2cnccn2)cc1`, for which the GFP response vs DMSO in assay [1] is 105% (inactive); in assay [1] (setting [6]) it was 91.1%; in assay [1] (setting [7]), 79.2%; in assay [3] it was 140% (inactive). In addition, the GFP response relative to DMSO was 166% (active) in assay [2], 120% in assay [2] (setting [8]) and 162% in assay [2] (setting [9]). For the same molecule, the GFP response, % of DMSO is 78.5% (inactive) in assay [4], 115% (inactive) in assay [5], 99.1% in assay [5] (setting [6]) and 106% in assay [5] (setting [7]).

As to `c1cc2c(cc1C1CCCCC1)c1c3n2CCCNC3CCC1` (stereo not drawn), the GFP response vs DMSO in assay [1] is 101% (inactive); in assay [1] (setting [6]) it was 99%; in assay [1] (setting [7]), 100%; in assay [3], 111% (inactive). Moreover, the figures for the GFP response relative to DMSO in assay [2], in assay [2] (setting [8]) and in assay [2] (setting [9]) were 101% (inactive), 102% and 102%, respectively. Also, the GFP response, % of DMSO was 105% (inactive) in assay [4], 100% (inactive) in assay [5], 96.5% in assay [5] (setting [6]) and 98.7% in assay [5] (setting [7]).

Consider `COc1ccc2c(/C=C/c3cc[n+](C)cc3)c[nH]c2c1`, for which the GFP response vs DMSO in assay [1] was 102% (inactive); in assay [1] (setting [6]), 106%; in assay [1] (setting [7]), 101%; in assay [3] it was 199% (active). Moreover, the GFP response relative to DMSO in assay [2] is 144% (inactive); in assay [2] (setting [8]), 152%; in assay [2] (setting [9]), 143%. Further, the GFP response, % of DMSO in assay [4] is 100% (inactive); in assay [5] it was 161% (active); in assay [5] (setting [6]), 169%; in assay [5] (setting [7]), 157%.

For the molecule `O=S(=O)(/N=C(/Sc1ccccc1)c1ccccc1)c1ccccc1`, the GFP response vs DMSO in assay [1] was 92% (inactive); in assay [1] (setting [6]) it was 92.5%; in assay [1] (setting [7]), 89.8%; in assay [3], 106% (inactive). In addition, the GFP response relative to DMSO in assay [2] was 179% (active); in assay [2] (setting [8]), 152%; in assay [2] (setting [9]), 180%. The GFP response, % of DMSO in assay [4] was 101% (inactive); in assay [5], 84.7% (inactive); in assay [5] (setting [6]), 88.7%; in assay [5] (setting [7]) it was 79.2%.

For `COc1ccccc1-c1noc(CCC(=O)Nc2cccc(C)c2)n1`, the GFP response vs DMSO in assay [1] is 99.9% (inactive); in assay [1] (setting [6]), 100%; in assay [1] (setting [7]), 100%; in assay [3] it was 97.5% (inactive). Further, the GFP response relative to DMSO was 96.5% (inactive) in assay [2], 96.5% in assay [2] (setting [8]) and 96.5% in assay [2] (setting [9]). Moreover, the GFP response, % of DMSO in assay [4] is 90.8% (inactive); in assay [5] it was 95% (inactive); in assay [5] (setting [6]), 98.3%; in assay [5] (setting [7]) it was 95.6%.

For `COc1ccc(CN2CN(C(C)C)CSC2=S)cc1`, the GFP response vs DMSO in assay [1] was 98.8% (inactive); in assay [1] (setting [6]) it was 96.7%; in assay [1] (setting [7]) it was 92.1%; in assay [3], 146% (inactive). Moreover, the figures for the GFP response relative to DMSO in assay [2], in assay [2] (setting [8]) and in assay [2] (setting [9]) were 112% (inactive), 106% and 107%, respectively. In addition, the GFP response, % of DMSO is 107% (inactive) in assay [4], 80.8% (inactive) in assay [5], 80.1% in assay [5] (setting [6]) and 75.1% in assay [5] (setting [7]).

Regarding `CCOC(=O)c1sc(NC(=O)c2ccc3ncsc3c2)nc1C`, the GFP response vs DMSO was 98% (inactive) in assay [1], 95% in assay [1] (setting [6]), 94.8% in assay [1] (setting [7]) and 110% (inactive) in assay [3]. The GFP response relative to DMSO in assay [2] is 95.3% (inactive); in assay [2] (setting [8]) it was 96%; in assay [2] (setting [9]) it was 93.4%. Besides, the GFP response, % of DMSO in assay [4] was 96.4% (inactive); in assay [5], 98.6% (inactive); in assay [5] (setting [6]), 95.8%; in assay [5] (setting [7]), 93.8%.

In the case of `NC(=O)CSCc1c(Cl)cccc1Cl`, the GFP response vs DMSO in assay [1] is 101% (inactive); in assay [1] (setting [6]), 100%; in assay [1] (setting [7]), 101%; in assay [3], 109% (inactive). Moreover, the GFP response relative to DMSO in assay [2] was 105% (inactive); in assay [2] (setting [8]), 103%; in assay [2] (setting [9]) it was 108%. Moreover, the GFP response, % of DMSO is 97.2% (inactive) in assay [4], 93.9% (inactive) in assay [5], 94.8% in assay [5] (setting [6]) and 92.3% in assay [5] (setting [7]).

`COc1ccc(CNC(=O)c2c(O)c3ccccc3n(C)c2=O)cc1OC`: the GFP response vs DMSO in assay [1] is 96.9% (inactive); in assay [1] (setting [6]) it was 97.8%; in assay [1] (setting [7]), 96.7%; in assay [3], 110% (inactive). Also, the GFP response relative to DMSO in assay [2] was 90.6% (inactive); in assay [2] (setting [8]), 92.9%; in assay [2] (setting [9]), 91.3%. In addition, the GFP response, % of DMSO in assay [4] is 99.1% (inactive); in assay [5], 103% (inactive); in assay [5] (setting [6]), 105%; in assay [5] (setting [7]), 103%.

`Cc1nn2c(NCCCN3CCOCC3)c3c(nc2c1-c1ccccc1)CCC3`: the GFP response vs DMSO in assay [1] was 101% (inactive); in assay [1] (setting [6]) it was 102%; in assay [1] (setting [7]) it was 101%; in assay [3] it was 99% (inactive). Also, the GFP response relative to DMSO in assay [2] is 98.2% (inactive); in assay [2] (setting [8]) it was 97.5%; in assay [2] (setting [9]) it was 98.4%. In addition, the GFP response, % of DMSO in assay [4] was 103% (inactive); in assay [5] it was 100% (inactive); in assay [5] (setting [6]), 101%; in assay [5] (setting [7]) it was 101%.

For the molecule `CCc1nnc(N2C(=O)c3cccc4cccc(c34)C2=O)s1`, the GFP response vs DMSO was 94.5% (inactive) in assay [1], 95% in assay [1] (setting [6]), 93.3% in assay [1] (setting [7]) and 108% (inactive) in assay [3]. Also, the values for the GFP response relative to DMSO in assay [2], in assay [2] (setting [8]) and in assay [2] (setting [9]) were 94.1% (inactive), 92.9% and 94.4%, respectively. The GFP response, % of DMSO is 98.8% (inactive) in assay [4], 100% (inactive) in assay [5], 101% in assay [5] (setting [6]) and 99.3% in assay [5] (setting [7]).

For the molecule `CCN(CC)S(=O)(=O)c1cccc(C(=O)NCC(c2ccccc2)N(C)C)c1` (stereo not drawn), the GFP response vs DMSO in assay [1] was 99.7% (inactive); in assay [1] (setting [6]), 102%; in assay [1] (setting [7]), 98.5%; in assay [3], 106% (inactive). In addition, the GFP response relative to DMSO was 110% (inactive) in assay [2], 111% in assay [2] (setting [8]) and 106% in assay [2] (setting [9]). Also, the GFP response, % of DMSO in assay [4] is 104% (inactive); in assay [5], 104% (inactive); in assay [5] (setting [6]) it was 106%; in assay [5] (setting [7]), 98%.

As to `COc1ccc(C2CC(c3ccccc3)=NN2S(=O)(=O)c2ccccc2)c(OC)c1` (stereo not drawn), the GFP response vs DMSO in assay [1] was 99.2% (inactive); in assay [1] (setting [6]), 99.8%; in assay [1] (setting [7]), 99.1%; in assay [3] it was 99% (inactive). The GFP response relative to DMSO in assay [2] was 99.5% (inactive); in assay [2] (setting [8]) it was 102%; in assay [2] (setting [9]) it was 99.4%. Besides, the GFP response, % of DMSO in assay [4] is 103% (inactive); in assay [5] it was 106% (inactive); in assay [5] (setting [6]), 108%; in assay [5] (setting [7]) it was 104%.
